Reference: ChEMBL document CHEMBL1255328, “Transcriptional and translational control of the mlr operon, which confers resistance to seven classes of protein synthesis inhibitors” (2008)
Converted amounts (≈) assume the structure as drawn.

Legend:
Staphylococcus aureus [1] = experiment: Antimicrobial activity against methicillin-resistant Staphylococcus aureus CM05 by broth microdilution method; type: functional
Method in brief: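 Clinical MRSA strain CM05. MICs determined by broth microdilution following accepted recommendations.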

Staphylococcus aureus [2] = experiment: Antimicrobial activity against erm(B)-deficient Staphylococcus aureus RN4220 harboring cfr gene by broth microdilution method; type: functional
Method in brief: (§1)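 S. aureus RN4220 carrying the relevant shuttle plasmid, introduced by electroporation and selected on LB agar with 10 µg/ml chloramphenicol. MICs by broth microdilution per accepted recommendations. Disk diffusion: ca. 10^7 cells in 4 ml 0.6% soft agar over 1.5% LB agar with 10 µg/ml chloramphenicol. Paper disks (5 mm) held 20 µg erythromycin or 30 µg florfenicol. Plates incubated overnight at 37°C and photographed.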

Staphylococcus aureus [3] = experiment: Antimicrobial activity against Staphylococcus aureus RN4220 harboring plasmid MS2 by broth microdilution method; type: functional; method in brief: as §1
Staphylococcus aureus [4] = experiment: Antimicrobial activity against Staphylococcus aureus RN4220 harboring plasmid LI50 by broth microdilution method; type: functional; method in brief: as §1
Staphylococcus aureus [5] = experiment: Antimicrobial activity against Staphylococcus aureus RN4220 harboring erm(B) and cfr gene by broth microdilution method
Staphylococcus aureus [6] = experiment: Antimicrobial activity against erm(B) and cfr-deficient Staphylococcus aureus RN4220 harboring plasmid LI50 by broth microdilution method
Staphylococcus aureus [7] = experiment: Antimicrobial activity against cfr-deficient Staphylococcus aureus RN4220 harboring erm(B) gene by broth microdilution method; type: functional; method in brief: as §1
Staphylococcus aureus [8] = experiment: Antimicrobial activity against Staphylococcus aureus RN4220 harboring cfr gene with mutagenized first codon CAG; type: functional; method in brief: as §1
Staphylococcus aureus [9] = experiment: Antimicrobial activity against methicillin-resistant Staphylococcus aureus CM05 assessed as modification of A2058 site in 23S rRNA; type: functional
Staphylococcus aureus [10] = experiment: Antimicrobial activity against Staphylococcus aureus RN4220 harboring erm(B) promoter-deficient plasmid MS2 by broth microdilution method
Staphylococcus aureus [11] = experiment: Antimicrobial activity against Staphylococcus aureus RN4220 harboring cfr gene with mutagenized second codon CAG; type: functional; method in brief: as §1
Staphylococcus aureus [12] = experiment: Antimicrobial activity against methicillin-resistant Staphylococcus aureus CM05 assessed as modification of A2503 site in 23S rRNA; type: functional
Staphylococcus aureus [13] = experiment: Antimicrobial activity against methicillin-resistant Staphylococcus aureus RN4220 harboring erm(B) and cfr gene assessed as modification of A2058 site in 23S rRNA; type: functional
Staphylococcus aureus [14] = experiment: Antimicrobial activity against methicillin-resistant Staphylococcus aureus RN4220 harboring erm(B) and cfr gene assessed as modification of A2503 site in 23S rRNA; type: functional

| Compound | MIC (Staphylococcus aureus [1]) [µg/mL] | MIC (Staphylococcus aureus [2]) [µg/mL] | MIC (Staphylococcus aureus [3]) [µg/mL] | MIC (Staphylococcus aureus [4]) [µg/mL] | MIC (Staphylococcus aureus [5]) [µg/mL] | MIC (Staphylococcus aureus [6]) [µg/mL] | MIC (Staphylococcus aureus [7]) [µg/mL] | MIC (Staphylococcus aureus [8]) [µg/mL] | Activity (Staphylococcus aureus [9]) [%] | MIC (Staphylococcus aureus [10]) [µg/mL] | MIC (Staphylococcus aureus [11]) [µg/mL] | Activity (Staphylococcus aureus [12]) [%] | Activity (Staphylococcus aureus [13]) [%] | Activity (Staphylococcus aureus [14]) [%] |
| --- | --- | --- | --- | --- | --- | --- | --- | --- | --- | --- | --- | --- | --- | --- |
| O=C(N[C@H](CO)[C@H](O)c1ccc([N+](=O)[O-])cc1)C(Cl)Cl [CHLORAMPHENICOL] | 64 (≈ 198 µM) |  |  |  |  |  |  |  |  |  |  |  |  |  |
| CCC[C@@H]1C[C@@H](C(=O)N[C@@H]([C@H]2O[C@H](SC)[C@H](O)[C@@H](O)[C@H]2O)[C@H](C)Cl)N(C)C1 [CLINDAMYCIN] | > 1020 | 1020 (≈ 2410 µM) | > 1020 | < 1 | > 1020 | < 1 | > 1020 |  |  |  |  |  |  |  |
| CC[C@H]1OC(=O)[C@H](C)[C@@H](O[C@H]2C[C@@](C)(OC)[C@@H](O)[C@H](C)O2)[C@H](C)[C@@H](O[C@@H]2O[C@H](C)C[C@H](N(C)C)[C@H]2O)[C@](C)(O)C[C@@H](C)C(=O)[C@H](C)[C@@H](O)[C@]1(C)O [ERYTHROMYCIN] | > 1020 |  | > 1020 | 0.5 (≈ 0.681 µM) | > 1020 | 0.5 (≈ 0.681 µM) |  | > 1020 | 35 | 0.5 (≈ 0.681 µM) | > 1020 | 27 | 23 | 11 |
| CS(=O)(=O)c1ccc([C@@H](O)[C@@H](CF)NC(=O)C(Cl)Cl)cc1 [FLORFENICOL] |  |  | 128 (≈ 357 µM) | 4 (≈ 11.2 µM) | 128 (≈ 357 µM) | 4 (≈ 11.2 µM) |  | 128 (≈ 357 µM) | 32 | 4 (≈ 11.2 µM) | 4 (≈ 11.2 µM) | 20 | 20 | 16 |
| CO[C@@H]1[C@@H](O[C@@H]2O[C@H](C)[C@@H](O[C@H]3C[C@@](C)(O)[C@@H](OC(=O)CC(C)C)[C@H](C)O3)[C@H](N(C)C)[C@H]2O)[C@@H](CC=O)C[C@@H](C)[C@@H](O)/C=C/C=C/C[C@@H](C)OC(=O)C[C@H]1OC(C)=O [JOSAMYCIN] |  | 64 (≈ 77.3 µM) |  |  | > 2000 | 1 (≈ 1.21 µM) | > 2000 |  |  |  |  |  |  |  |
| CC(=O)NC[C@H]1CN(c2ccc(N3CCOCC3)c(F)c2)C(=O)O1 [LINEZOLID] | 8 (≈ 23.7 µM) |  |  |  |  |  |  |  |  |  |  |  |  |  |
| C=C[C@]1(C)C[C@@H](OC(=O)CSCCN(CC)CC)[C@]2(C)[C@H](C)CC[C@]3(CCC(=O)[C@H]32)[C@@H](C)[C@@H]1O [TIAMULIN] | 512 (≈ 1040 µM) |  | 128 (≈ 259 µM) | 1 (≈ 2.03 µM) |  |  |  |  |  |  |  |  |  |  |
| CC[C@H]1OC(=O)C[C@@H](O)[C@H](C)[C@@H](O[C@@H]2O[C@H](C)[C@@H](O[C@H]3C[C@@](C)(O)[C@@H](O)[C@H](C)O3)[C@H](N(C)C)[C@H]2O)[C@@H](CC=O)C[C@@H](C)C(=O)/C=C/C(C)=C/[C@@H]1CO[C@@H]1O[C@H](C)[C@@H](O)[C@@H](OC)[C@H]1OC [TYLOSIN] |  | 2 (≈ 2.18 µM) | > 1020 | 2 (≈ 2.18 µM) | 6000 (≈ 6550 µM) | 1 (≈ 1.09 µM) | 2000 (≈ 2180 µM) |  |  |  |  |  |  |  |
| SPIRAMYCIN |  | 128 |  |  |  |  | > 4000 |  |  |  |  |  |  |  |
